Laboratory results taken from ChEMBL document CHEMBL5653632, “PRMT5 inhibition disrupts splicing and stemness in glioblastoma” (Nat Commun, 2021).
Calls of active or inactive are those of the source. No cut-off for these calls is given here.

Columns and labels:
[1] = Antiproliferative activity against human G566 cells incubated for 9 to 12 days by IncuCyte zoom live-cell imaging analysis; assay type: functional, cell-based
Outline: (§1)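 Adherent culture on poly-L-ornithine/laminin in serum-free NS-A medium with EGF and bFGF (10 ng/mL each) and heparin. Nine concentrations (3 nM–30 µM), three technical replicates per dose, DMSO control, medium and drug refreshed every 5 days, run until DMSO wells were confluent (9–20 days). Confluence was imaged live and normalized to DMSO. Curves were taken at the 95th percentile of time to DMSO confluence, and AAC was calculated.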

[2] = Antiproliferative activity against human G851 cells incubated for 9 to 12 days by IncuCyte zoom live-cell imaging analysis; assay type: functional, cell-based; outline: as §1
[3] = Antiproliferative activity against human G895 cells incubated for 9 to 12 days by IncuCyte zoom live-cell imaging analysis; assay type: functional, cell-based; outline: as §1
[4] = biological target: Protein arginine N-methyltransferase 5 (Homo sapiens) (UniProt O14744); assay: Inhibition of PRMT5 in human G797 cells assessed as reduction in SDMA level at 1 uM after 7 days by Western blot analysis; assay type: cell-based; details: time 7.0 day
Chain of Protein arginine N-methyltransferase 5 (Homo sapiens) (O14744 whole entry): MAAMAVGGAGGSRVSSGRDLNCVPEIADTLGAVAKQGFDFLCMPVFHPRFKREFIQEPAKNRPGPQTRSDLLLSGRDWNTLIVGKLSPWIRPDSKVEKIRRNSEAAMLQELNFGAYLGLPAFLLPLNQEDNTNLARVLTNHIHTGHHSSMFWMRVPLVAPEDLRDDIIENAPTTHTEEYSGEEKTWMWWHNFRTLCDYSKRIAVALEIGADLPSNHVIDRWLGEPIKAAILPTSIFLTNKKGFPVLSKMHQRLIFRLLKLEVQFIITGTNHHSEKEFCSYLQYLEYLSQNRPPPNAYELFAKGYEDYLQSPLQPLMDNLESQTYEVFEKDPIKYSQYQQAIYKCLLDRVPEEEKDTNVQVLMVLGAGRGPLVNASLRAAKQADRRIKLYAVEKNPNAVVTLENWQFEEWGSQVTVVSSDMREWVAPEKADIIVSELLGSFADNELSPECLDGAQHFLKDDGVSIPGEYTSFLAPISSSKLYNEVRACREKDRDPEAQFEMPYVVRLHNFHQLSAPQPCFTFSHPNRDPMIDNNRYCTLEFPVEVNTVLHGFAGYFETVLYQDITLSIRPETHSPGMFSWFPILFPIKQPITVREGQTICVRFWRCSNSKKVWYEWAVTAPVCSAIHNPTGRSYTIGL

[5] = Drug concentration in NSG mouse plasma at 100 mg/kg, po measured after 24 hrs; assay type: ADME, organism-based
Outline: (§2)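 Single oral gavage to NSG mice (n = 3) at 25, 50 or 100 mg/kg; a 10× DMSO stock was diluted into 1% HEC/0.25% Tween 80/0.05% antifoam. Sacrifice at 24 h. Plasma came from cardiac-puncture blood. Brains were taken after PBS transcardiac perfusion and flash frozen. LC-MS quantitation used a 10-point standard curve of 10–10,000 ng/mL.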

[6] = Drug concentration in NSG mouse brain at 100 mg/kg, po measured after 24 hrs; assay type: ADME, organism-based; details: read-out: Ct; outline: as §2
[7] = Toxicity in NSG mouse assessed as body weight loss at 50 mg/kg, po administered every other day for 3 weeks; assay type: organism-based; details: in vivo, 504 h
[8] = Toxicity in NSG mouse assessed as body weight loss at 50 mg/kg, po administered as 3 days on and 4 days off schedule and measured upto 8 weeks; assay type: organism-based; details: in vivo, 1344 h
Outline: (§3)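 NSG mice, 3 per group, dosed orally in weekly cycles of 3 days on and 4 days off. Weight and condition were recorded twice weekly. Mice losing more than 20% body weight were sacrificed.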

[9] = Toxicity in NSG mouse assessed as tolerability at 50 mg/kg, po administered as 3 days on and 4 days off schedule and measured upto 8 weeks; assay type: organism-based; details: in vivo, 1344 h; outline: as §3
G411 [10] = assay: Antitumor activity against human G411 xenografted in NSG mouse assessed as mean survival time at 50 mg/kg, po administered as 3 days on and 4 days off schedule for 4 cycles (reference value: 30 days); assay type: functional; details: time 28 day
Outline: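 Female NSG mice, 5–10 weeks old, 12 per group. 2 × 10^4 G411 cells were injected stereotactically into the forebrain, 3 mm deep. Oral gavage started 1 week later in vehicle of 1% HEC/0.25% Tween 80/0.05% antifoam, given daily for 3 days then 4 days off, for 4 cycles or until end point. Mice were euthanized at neurological symptoms with domed head. Survival was compared by log-rank test.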

G411 [11] = assay: Antitumor activity against human G411 cells xenografted in NSG mouse assessed as reduction in dense cell growth at 50 mg/kg, po administered as 3 days on and 4 days off schedule for 4 cycles; assay type: functional, organism-based; details: time 28.0 day
Outline: (§4)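 Female NSG mice aged 5–10 weeks received 2 × 10^4 G411 GSCs stereotaxically into the forebrain (2 mm lateral, 1 mm posterior to bregma, 3 mm deep). From 1 week post-implant, mice got 50 mg/kg by oral gavage in 1% HEC/0.25% Tween 80/0.05% antifoam, 3 days on/4 off, for 4 cycles or until endpoint. Endpoint brains went to H&E; tumor tissue went to SDMA western blot.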

G411 [12] = assay: In vivo inhibition of PRMT5 in human G411 cells xenografted in NSG mouse assessed as reduction in SDMA level at 50 mg/kg, po administered as 3 days on and 4 days off schedule for 4 cycles; assay type: functional, organism-based; details: time 28.0 day; outline: as §4
[13] = Antiproliferative activity against human BT50 cells incubated for 9 to 12 days by IncuCyte zoom live-cell imaging analysis; assay type: functional, cell-based
[14] = Antiproliferative activity against human G571 cells incubated for 9 to 12 days by IncuCyte zoom live-cell imaging analysis; assay type: functional, cell-based
Outline: (§5)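 Adherent GSC lines on poly-L-ornithine/laminin in serum-free EGF/bFGF medium were exposed to nine concentrations from 3 nM to 30 µM, with three technical replicates per dose. Exposure lasted 9–20 days until DMSO controls were confluent, with drug-containing medium refreshed every 5 days. IncuCyte confluence was normalized to DMSO. Curves were built at the 95th percentile of DMSO time-to-confluence, and AAC was derived with PharmacoGx.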

[15] = Antiproliferative activity against human G584 cells incubated for 9 to 12 days by IncuCyte zoom live-cell imaging analysis; assay type: functional, cell-based; outline: as §5
[16] = Antiproliferative activity against human G567 cells incubated for 9 to 12 days by IncuCyte zoom live-cell imaging analysis; assay type: functional, cell-based; outline: as §5
[17] = Antiproliferative activity against human G719 cells incubated for 9 to 12 days by IncuCyte zoom live-cell imaging analysis; assay type: functional, cell-based; outline: as §5
[18] = Antiproliferative activity against human G613 cells incubated for 9 to 12 days by IncuCyte zoom live-cell imaging analysis; assay type: functional, cell-based; outline: as §5
[19] = Antiproliferative activity against human BT301 cells incubated for 9 to 12 days by IncuCyte zoom live-cell imaging analysis; assay type: functional, cell-based
[20] = Antiproliferative activity against human BT94 cells incubated for 9 to 12 days by IncuCyte zoom live-cell imaging analysis; assay type: functional, cell-based
[21] = Antiproliferative activity against human G637 cells incubated for 9 to 12 days by IncuCyte zoom live-cell imaging analysis; assay type: functional, cell-based; outline: as §5
[22] = Antiproliferative activity against human BT67 cells incubated for 9 to 12 days by IncuCyte zoom live-cell imaging analysis; assay type: functional, cell-based
[23] = Antiproliferative activity against human BT238 cells incubated for 9 to 12 days by IncuCyte zoom live-cell imaging analysis; assay type: functional, cell-based
[24] = Antiproliferative activity against human BT189 cells incubated for 9 to 12 days by IncuCyte zoom live-cell imaging analysis; assay type: functional, cell-based
[25] = Antiproliferative activity against human G752 cells incubated for 9 to 12 days by IncuCyte zoom live-cell imaging analysis; assay type: functional, cell-based; outline: as §5
G583 = assay: Inhibition of cell growth in human G583 cells pretreated with compound for 14 days followed by compound washout and measured after 14 days; assay type: functional, cell-based; details: time 14.0 day
Outline: (§6)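 GSC lines were treated with 1 µM for 14 days. Compound was then washed out, and growth was followed for a further 14 days.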

G561 = assay: Inhibition of cell growth in human G561 cells pretreated with compound for 14 days followed by compound washout and measured after 14 days; assay type: functional, cell-based; details: time 14.0 day; outline: as §6
G837 = assay: Inhibition of cell growth in human G837 cells pretreated with compound for 14 days followed by compound washout and measured after 14 days; assay type: functional, cell-based; details: time 14.0 day; outline: as §6
G411 [26] = assay: Inhibition of cell growth in human G411 cells pretreated with compound for 14 days followed by compound washout and measured after 14 days; assay type: functional, cell-based; details: time 14.0 day; outline: as §6

## Nc1ncnc2c1ccn2[C@@H]1O[C@H]([C@H](O)c2ccccc2)[C@@H](O)[C@H]1O
[1]
  IC50: 0.03 µM
[2]
  IC50: 0.01 µM
[3]
  IC50: 0.1 µM
[4]
  inhibition: Active
[5]
  concentration at 24 h: 0.159 µM
[6]
  concentration at 24 h: 0.269 µM
[7]
  Activity: > 20%
[8]
  Activity: < 10%
[9]
  Activity: Non-Toxic
G411 [10]
  Time: 37 days
G411 [11]
  Activity: Active
G411 [12]
  inhibition: Active
[13]
  IC50: 0.02 µM

## O=C(NC[C@H](O)CN1CCc2ccccc2C1)c1ccnc(NC2CCC2)c1
[14]
  IC50: 45.6 µM
[15]
  IC50: 39 µM
[16]
  IC50: 29.3 µM
[17]
  IC50: 9.23 µM
[18]
  IC50: 19.2 µM
[1]
  IC50: 2.05 µM
[2]
  IC50: 0.57 µM
[19]
  IC50: 0.1 µM
[20]
  IC50: 0.06 µM
[3]
  IC50: 0.64 µM
[21]
  IC50: 0.34 µM
[22]
  IC50: 0.05 µM
[23]
  IC50: 0.15 µM
[24]
  IC50: 0.11 µM
[25]
  EC50: 0.05 µM
[4]
  inhibition: Active
G583
  inhibition: Active
G561
  inhibition: inactive
G837
  inhibition: inactive
G411 [26]
  inhibition: inactive
